A word on the EC50: it is the concentration that produces a half-maximal response. What is called EC90 is the point of the concentration-response curve where the effect stands at 90%. What is called CC50 is the concentration that lowers cell viability or growth by half. As usually defined, the inhibition is the share of the control response that was lost under treatment. In general, solubility refers to the dissolved amount per volume that the medium holds.

In brackets after ≈: the same amount, converted by molar mass. Several values for one entry are separate records, joined by “and”; a condition that tells them apart may be missing. Equal values may be shown once. Activity calls are given as the source filed them. The rule behind the calls is not given here.

Data set [1] deals with Zika virus. The data set is described as follows: Antiviral activity against ZIKV MR766 infected in African green monkey Vero cells assessed as viral growth inhibition at 11 to 100 uM pretreated with virus for 1 hr followed by infection of cells with compound treated-virus for 30 hrs by focus reduction assay. The class given is functional, organism-based. To be noted: dose 11-100 µM, time 31.0 hrs. Put shortly:
(§1)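 Screening focus reduction assay. Vero cells were seeded 1.2 × 10^4/well. ZIKV MR766 or USUV (MOI 0.02) was preincubated 1 h at 37 °C with 100, 33 or 11 μM compound, then added to cells for 30 h (ZIKV) or 20 h (USUV). Cells were fixed in acetone-methanol and immunostained with anti-flavivirus E 4G2 plus a peroxidase secondary. Foci counted microscopically; % infection versus DMSO-matched untreated wells. Medium contained 2% FBS.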

Data set [2] relates to Usutu virus. The data set is described as follows: Antiviral activity against USUV 3345 isolate Arb276 infected in African green monkey Vero cells assessed as viral growth inhibition at 11 to 100 uM pretreated with virus for 1 hr followed by infection of cells with compound treated-virus for 20 hrs by focus reduction assay. In kind it is functional, organism-based. To be noted: dose 11-100 µM, time 21.0 hrs. The method, boiled down: as §1

Data set [3] has as its system Usutu virus. The data set is described as follows: Antiviral activity against USUV 3345 isolate Arb276 infected in African green monkey Vero cells assessed as reduction in viral replication pretreated with virus for 1 hr followed by infection of cells with compound treated-virus for 20 hrs by focus reduction assay. In kind it is functional, organism-based.
Data set [4] deals with Zika virus. The data set is described as follows: Antiviral activity against ZIKV MR766 infected in African green monkey Vero cells assessed as reduction in viral replication pretreated with virus for 1 hr followed by infection of cells with compound treated-virus for 30 hrs by focus reduction assay. In kind it is functional, organism-based.
The test system of data set [5] is Usutu virus. The data set can be described thus: Antiviral activity against USUV 3345 isolate Arb276 infected in human A549 cells assessed as reduction in viral replication pretreated with virus for 1 hr followed by infection of cells with compound treated-virus for 20 hrs by focus reduction assay. In kind it is functional, organism-based. The note with it: Usutu virus, 3345, A549. Put shortly:
(§2)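 Dose-response: serial dilutions (100 to 0.13 μM) preincubated 1 h at 37 °C with virus (MOI 0.02), then added to cells for 20 h (USUV) or 30 h (ZIKV) in 2% FBS DMEM. Cells per well: Vero 1.2 × 10^4, A549 1.3 × 10^4, Huh7 1.6 × 10^4. Foci immunostained and counted. EC50/EC90 fitted by variable-slope sigmoidal curve, mean of three independent experiments.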

Data set [6] relates to Zika virus. The data set is described as follows: Antiviral activity against ZIKV MR766 infected in human A549 cells assessed as reduction in viral replication pretreated with virus for 1 hr followed by infection of cells with compound treated-virus for 30 hrs by focus reduction assay. In kind it is functional, organism-based. Put shortly: as §2
Data set [7] concerns Usutu virus. The data set is described as follows: Antiviral activity against USUV 3345 isolate Arb276 infected in human Huh-7 cells assessed as reduction in viral replication pretreated with virus for 1 hr followed by infection of cells with compound treated-virus for 20 hrs by focus reduction assay. The class given is functional, organism-based. To be noted: Usutu virus, 3345, Huh-7. Put shortly:
as §2

For data set [8], the system named is Zika virus. The data set can be described thus: Antiviral activity against ZIKV MR766 infected in human Huh-7 cells assessed as reduction in viral replication pretreated with virus for 1 hr followed by infection of cells with compound treated-virus for 30 hrs by focus reduction assay. In kind it is functional, organism-based. Put shortly:
as §2

The nature of data set [9]: Cytotoxicity against African green monkey Vero cells infected with USUV 3345 isolate Arb276 pretreated with virus for 1 hr followed by infection of cells with compound treated-virus for 20 hrs by MTS assay. The class given is toxicity, cell-based. The note with it: chlorocebus sabaeus. Put shortly:
(§3)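 MTS viability assay. Cells were treated under the same conditions as the antiviral assays. Absorbance was expressed as % of medium-only cells, and CC50 was derived from the curve. Seeding densities were 1.2 × 10^4/well for Vero, 1.3 × 10^4/well for A549 and 1.6 × 10^4/well for Huh7. DMEM with 2% FBS.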
(In general: Tetrazolium dyes change colour on reduction, which living cells bring about.)

The nature of data set [10]: Cytotoxicity against African green monkey Vero cells infected with ZIKV MR766 pretreated with virus for 1 hr followed by infection of cells with compound treated-virus for 30 hrs by MTS assay. In kind it is toxicity, cell-based. To be noted: chlorocebus sabaeus. The method, boiled down: as §3
Data set [11] is described as follows: Cytotoxicity against human A549 cells infected with USUV 3345 isolate Arb276 pretreated with virus for 1 hr followed by infection of cells with compound treated-virus for 20 hrs by MTS assay. The class given is toxicity, cell-based. The method, boiled down:
as §3

A short description of data set [12]: Cytotoxicity against human A549 cells infected with ZIKV MR766 pretreated with virus for 1 hr followed by infection of cells with compound treated-virus for 30 hrs by MTS assay. The class given is toxicity, cell-based. Put shortly:
as §3

The nature of data set [13]: Cytotoxicity against human Huh-7 cells infected with USUV 3345 isolate Arb276 pretreated with virus for 1 hr followed by infection of cells with compound treated-virus for 20 hrs by MTS assay. In kind it is toxicity, cell-based. The method, boiled down:
as §3

Data set [14] is described as follows: Cytotoxicity against human Huh-7 cells infected with ZIKV MR766 pretreated with virus for 1 hr followed by infection of cells with compound treated-virus for 30 hrs by MTS assay. In kind it is toxicity, cell-based. The method, boiled down: as §3
Data set [15] deals with Zika virus. The data set can be described thus: Antiviral activity against ZIKV MR766 infected in African green monkey Vero cells assessed as viral growth inhibition at 33 uM pretreated with virus for 1 hr followed by infection of cells with compound treated-virus for 30 hrs by focus reduction assay relative to control. To be noted: time 31 hrs. In kind it is functional. The method, boiled down:
(§4)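 Virus (MOI 0.02) preincubated with compound 1 h at 37 °C, then mixture put on Vero cells (1.2 × 10^4/well, seeded the day before) in DMEM with 2% FBS for 30 h (ZIKV) or 20 h (USUV) at 37 °C. Fixed in cold acetone-methanol, foci immunostained with anti-flavivirus E 4G2 antibody and counted. % infection is relative to DMSO-treated wells. Screen used 100, 33 and 11 μM.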

For data set [16], the system named is Usutu virus. The data set is described as follows: Antiviral activity against USUV 3345 isolate Arb276 infected in African green monkey Vero cells assessed as viral growth inhibition at 33 uM pretreated with virus for 1 hr followed by infection of cells with compound treated-virus for 20 hrs by focus reduction assay relative to control. In kind it is functional. The note with it: Usutu virus, 3345, Vero, time 21 hrs. Put shortly: as §4

Data set [17] in a line: Selectivity index, ratio of CC50 for African green monkey Vero cells infected with ZIKV MR766 to EC50 for ZIKV MR766 infected in African green monkey Vero cells. The class given is toxicity, cell-based. To be noted: read-out: Ratio CC50/EC50.
Data set [18] is described as follows: Selectivity index, ratio of CC50 for African green monkey Vero cells infected with USUV 3345 isolate Arb276 to EC50 for USUV 3345 isolate Arb276 infected in African green monkey Vero cells. The class given is toxicity, cell-based. The note with it: read-out: Ratio CC50/EC50.
Data set [19] has as its system Zika virus. The data set can be described thus: Antiviral activity against ZIKV HPF2013 infected in African green monkey Vero cells assessed as reduction in viral replication pretreated with virus for 1 hr followed by infection of cells with compound treated-virus for 30 hrs by focus reduction assay. In kind it is functional, organism-based.
Data set [20] can be described thus: Cytotoxicity against African green monkey Vero cells infected with ZIKV HPF2013 pretreated with virus for 1 hr followed by infection of cells with compound treated-virus for 30 hrs by MTS assay. The class given is toxicity, cell-based. To be noted: chlorocebus sabaeus. The method, boiled down: as §3
Data set [21] is described as follows: Selectivity index, ratio of CC50 for African green monkey Vero cells infected with ZIKV HPF2013 to EC50 for ZIKV HPF2013 infected in African green monkey Vero cells. The class given is toxicity, cell-based. To be noted: read-out: Ratio CC50/EC50.
Data set [22] can be described thus: Solubility in i-propanol at 25 degreeC. In kind it is physicochemical.
Data set [23] is described as follows: Solubility in DMSO at 25 degreeC. In kind it is physicochemical.
The nature of data set [24]: Aqueous solubility in deionized water containing 1.38% DMSO. In kind it is physicochemical.

For the compound `O=C1[C@@H]2CCCN2[C@@H](c2cccc(O)c2)N1c1ccc([N+](=O)[O-])cc1`, the outcome with Zika virus [1] and in the data set on Usutu virus [2] was inactive.
Take `CCN(CC)CCCC(C)Nc1ccnc2cc(Cl)ccc12` (stereo unspecified) [CHLOROQUINE]: the concentration for a half-maximal effect (EC50) stood at 8.3 µM in the data set with Usutu virus [3] (Usutu virus, 3345, Vero); 1.53 µM in the data set on Zika virus [4]; 4.24 µM in the data set on Usutu virus [5]; 5.99 µM in the data set on Zika virus [6]; 4.82 µM in the data set with Usutu virus [7]; 0.95 µM in the data set with Zika virus [8] (MR766, Huh-7). Moreover, the EC90 turned out to be 28.2 µM in the data set with Usutu virus [3] (Usutu virus, 3345, Vero, time 21 hrs); 5.77 µM in the data set on Zika virus [4] (time 31 hrs); 60.1 µM in the data set with Usutu virus [5] (time 21 hrs); 50.3 µM with Zika virus [6] (time 31 hrs); 11.8 µM with Usutu virus [7] (time 21 hrs); 2.36 µM in the data set on Zika virus [8] (MR766, Huh-7, time 31 hrs). Besides, the values for the CC50 at 21 h in data set [9], in [11] and in [13] were 115 µM, 144 µM and 75.5 µM, respectively. Moreover, the CC50 at 31 h came to 136 µM in data set [10], 80.5 µM in data set [12] and 58.5 µM in [14].
For the compound `COc1ccc([C@H]2N(c3ccc([N+](=O)[O-])cc3)C(=O)[C@@H]3CCCN32)cc1OC`, the result with Zika virus [1] and in the data set on Usutu virus [2] was inactive.
For the compound `O=C1[C@@H]2CCCN2[C@@H](c2ccco2)N1Nc1ccccc1`, the inhibition at 33 µM in the data set with Zika virus [15] and in the data set on Usutu virus [16] was less than 50% in each case.
Take `COc1ccc(C[C@H]2N(c3ccc([N+](=O)[O-])cc3)C(=O)[C@@H]3CCCN32)cc1O`: the outcome with Zika virus [1] and in the data set with Usutu virus [2] was inactive.
For the compound `C=C1/C(=C\C=C2/CCC[C@]3(C)[C@@H]([C@H](C)/C=C/C=C/C(O)(CC)CC)CC[C@@H]23)C[C@@H](O)C[C@@H]1O` [SEOCALCITOL], the EC50 in the data set with Usutu virus [3] (vero) was 2.13 µM and 9.94 µM; with Zika virus [4] it was 7.51 µM; in the data set on Zika virus [19], 2.83 µM. Moreover, in data set [9], the CC50 at 21 h came out at 11.9 µM. The CC50 at 31 h in data set [10] and in [20] was 11 µM each time. The selectivity ratio stood at 1.5 in [17], 6 in data set [18] and 3.9 in data set [21].
Turning to `COc1cc([C@H]2N(Nc3ccccc3)C(=O)[C@@H]3CCCN32)ccc1O`, the inhibition at 33 µM in the data set with Zika virus [15] and in the data set on Usutu virus [16] was less than 50% in each case.
For `COc1cc([C@H]2N(c3ccc([N+](=O)[O-])cc3)C(=O)[C@@H]3CCCN32)ccc1O`, the solubility in data set [22] came out at 1170 µg/mL (≈ 3.17 mM); in [23] it was 37500 µg/mL (≈ 102 mM); in [24] it was 518 µg/mL (≈ 1.4 mM).
As to `COc1ccc(C[C@H]2N(Nc3ccc([N+](=O)[O-])cc3)C(=O)[C@@H]3CCCN32)cc1OC`, the result in the data set with Zika virus [1] and with Usutu virus [2] was inactive.
`O=C1[C@@H]2CCCN2[C@@H](Cc2ccc(O)c(O)c2)N1c1ccc([N+](=O)[O-])cc1`: the outcome with Zika virus [1] and with Usutu virus [2] was inactive.
Regarding `O=C1[C@@H]2CCCN2[C@@H](Cc2ccc(O)cc2)N1c1ccc([N+](=O)[O-])cc1`, the result in the data set with Zika virus [1] and in the data set with Usutu virus [2] was inactive.
Turning to `O=C1[C@@H]2CCCN2[C@@H](c2ccc(O)c(O)c2)N1c1ccc([N+](=O)[O-])cc1`, the outcome in the data set with Zika virus [1] and in the data set with Usutu virus [2] was inactive.
`O=C1[C@@H]2CCCN2[C@@H](c2ccco2)N1Nc1ccc([N+](=O)[O-])cc1`: the outcome with Zika virus [1] and in the data set with Usutu virus [2] was inactive.
As for `COc1ccc([C@H]2N(c3ccc([N+](=O)[O-])cc3)C(=O)[C@@H]3CCCN32)cc1O`, the result in the data set with Zika virus [1] and with Usutu virus [2] was inactive.
With `COc1cc([C@H]2N(Nc3ccc([N+](=O)[O-])cc3)C(=O)[C@@H]3CCCN32)ccc1O`, the outcome in the data set with Zika virus [1] and in the data set with Usutu virus [2] was inactive.
With `COc1cc(C[C@H]2N(c3ccc([N+](=O)[O-])cc3)C(=O)[C@@H]3CCCN32)ccc1O`, the outcome in the data set on Zika virus [1] and with Usutu virus [2] was inactive.
